The Ki is the dissociation constant of the complex between target and ligand, obtained from inhibition or displacement. Read a high Ki as lower affinity.

Ki, Ratio Ki and Bmax data for 19 compounds are collected here from ChEMBL document CHEMBL2062418, “C3-heteroaroyl cannabinoids as photolabeling ligands for the CB2 cannabinoid receptor” (Bioorg Med Chem Lett, 2012).

In assay [1] the target is Cannabinoid receptor 2 (Homo sapiens, UniProt P34972). The assay can be described thus: Displacement of [3H]CP-55,940 from human CB2 receptor expressed in HEK293 cells. Type of assay: cell-based. Summed up:
(§1)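 Competition binding with [3H]CP-55,940 on rat brain membranes (CB1) or on membranes from HEK293 cells expressing mouse or human CB2. Screened first at two points in triplicate. Where that screen gave Ki below 1000 nM, Ki was taken from one 8-point experiment run in triplicate.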
(In a radioligand displacement assay an active substance lowers the binding of a labelled ligand.)

Assay [2] has as its target Cannabinoid receptor 2 (Mus musculus, UniProt P47936). The assay can be described thus: Displacement of [3H]CP-55,940 from mouse CB2 receptor expressed in HEK293 cells. It counts as cell-based. The method in brief: as §1
The target of assay [3] is Cannabinoid receptor 1 (Rattus norvegicus, UniProt P20272). The assay can be described thus: Displacement of [3H]CP-55,940 from rat brain CB1 receptor. Summed up:
as §1

The nature of assay [4]: Selectivity ratio of Ki for rat CB1 receptor to Ki for mouse CB2 receptor.
Assay [5] deals with Cannabinoid receptor 2 (Mus musculus) (UniProt P47936). The note with it: HEK293, 342 nM.
Cannabinoid receptor 2 (Mus musculus), sequence (P47936 whole entry): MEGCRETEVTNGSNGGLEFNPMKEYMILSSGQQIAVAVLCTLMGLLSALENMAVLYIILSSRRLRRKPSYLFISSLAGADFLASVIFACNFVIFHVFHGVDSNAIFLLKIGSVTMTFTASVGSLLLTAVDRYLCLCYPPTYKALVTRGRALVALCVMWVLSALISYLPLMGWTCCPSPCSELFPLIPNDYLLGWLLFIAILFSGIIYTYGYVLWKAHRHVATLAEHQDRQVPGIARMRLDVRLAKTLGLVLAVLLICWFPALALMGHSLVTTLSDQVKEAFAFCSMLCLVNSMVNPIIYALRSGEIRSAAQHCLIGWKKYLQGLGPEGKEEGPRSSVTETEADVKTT

Cannabinoid receptor 2 (Homo sapiens, UniProt P34972), sequence (P34972 whole entry): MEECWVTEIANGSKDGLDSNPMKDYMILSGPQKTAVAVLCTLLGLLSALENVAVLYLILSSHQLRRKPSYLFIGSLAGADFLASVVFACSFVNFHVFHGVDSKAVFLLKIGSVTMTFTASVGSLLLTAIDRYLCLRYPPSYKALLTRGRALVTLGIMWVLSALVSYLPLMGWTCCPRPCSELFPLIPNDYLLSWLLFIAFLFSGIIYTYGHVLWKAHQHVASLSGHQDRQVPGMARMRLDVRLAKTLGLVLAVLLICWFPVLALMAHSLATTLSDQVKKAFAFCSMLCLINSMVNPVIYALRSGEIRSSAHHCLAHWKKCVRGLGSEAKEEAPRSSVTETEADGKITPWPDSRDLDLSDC
Cannabinoid receptor 1, sequence (P20272 whole entry): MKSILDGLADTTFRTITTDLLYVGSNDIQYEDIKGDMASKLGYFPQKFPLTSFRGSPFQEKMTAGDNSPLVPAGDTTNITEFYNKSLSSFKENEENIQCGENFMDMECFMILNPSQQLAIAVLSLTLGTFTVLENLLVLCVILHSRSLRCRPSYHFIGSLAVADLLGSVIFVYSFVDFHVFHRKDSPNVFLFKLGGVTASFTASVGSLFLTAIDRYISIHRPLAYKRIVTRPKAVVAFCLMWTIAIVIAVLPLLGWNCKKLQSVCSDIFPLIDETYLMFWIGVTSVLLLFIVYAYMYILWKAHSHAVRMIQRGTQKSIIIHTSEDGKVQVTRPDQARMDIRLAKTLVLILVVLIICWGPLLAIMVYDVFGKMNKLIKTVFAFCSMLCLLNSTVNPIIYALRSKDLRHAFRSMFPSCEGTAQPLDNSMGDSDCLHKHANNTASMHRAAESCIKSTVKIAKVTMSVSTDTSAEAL
Cannabinoid receptor 2 (Mus musculus, UniProt P47936), sequence (P47936 whole entry): as the sequence (P47936 whole entry) above

For `CC1(C)Oc2cc(C(=O)c3ccsc3)cc(O)c2[C@@H]2C[C@H](O)CC[C@H]21`, the results for the Ki in assay [1], in assay [2] and in assay [3] were 1550 nM, 525 nM and 1040 nM, respectively.
Consider `Cn1cc(C(=O)c2cc(O)c3c(c2)OC(C)(C)[C@@H]2CC[C@@H](O)C[C@@H]32)c2ccccc21`, for which the Ki was found to be 3010 nM in assay [1], 406 nM in assay [2] and 3270 nM in assay [3].
Consider `CC1(C)Oc2cc(C(=O)c3coc4ccccc34)cc(O)c2[C@@H]2C[C@H](O)CC[C@H]21`, for which the Ki in assay [1] stood at 118 nM; in assay [2] it was 169 nM; in assay [3], 2880 nM. For the same compound, the Ratio Ki in assay [4] turned out to be 17.
Regarding `CC1(C)Oc2cc(C(=O)c3cncs3)cc(O)c2[C@@H]2C[C@H](O)CC[C@H]21`, the Ki in assay [2] and in assay [3] was greater than 1000 nM throughout.
For `CC1(C)Oc2cc(C(=O)c3cscn3)cc(O)c2[C@@H]2C[C@H](O)CC[C@H]21`, the Ki in assay [1], in assay [2] and in assay [3] was greater than 1000 nM each time.
On to `CC1(C)Oc2cc(C(=O)c3ccco3)cc(O)c2[C@@H]2C[C@H](O)CC[C@H]21`, for which the Ki in assay [2] and in assay [3] was greater than 1000 nM in each case.
Take `CC1(C)Oc2cc(C(=O)c3cccc(C(F)(F)F)c3)cc(O)c2[C@@H]2C[C@H](O)CC[C@H]21`: the Ki came to 37.3 nM in assay [1], 45.8 nM in assay [2] and 61.7 nM in assay [3].
For the compound `CC1(C)Oc2cc(C(=O)c3cc4ccccc4s3)cc(O)c2[C@@H]2C[C@H](O)CC[C@H]21`, the Ki came out at 113 nM in assay [1], 152 nM in assay [2] and 157 nM in assay [3].
Consider `CC1(C)Oc2cc(C(=O)c3c[nH]c4ccccc34)cc(O)c2[C@@H]2C[C@H](O)CC[C@H]21`, for which the Ki in assay [1] amounted to 159 nM; in assay [2], 60.4 nM; in assay [3], 1050 nM. Further, in assay [4], the Ratio Ki amounted to 17.
With `CC1(C)Oc2cc(C(=O)c3ccncc3F)cc(O)c2[C@@H]2C[C@H](O)CC[C@H]21`, the Ki in assay [2] and in assay [3] was greater than 1000 nM throughout.
For `CC1(C)Oc2cc(C(=O)c3ccncc3)cc(O)c2[C@@H]2C[C@H](O)CC[C@H]21`, the Ki in assay [1], in assay [2] and in assay [3] was greater than 1000 nM throughout.
In the case of `CC1(C)Oc2cc(C(=O)c3cccs3)cc(O)c2[C@@H]2C[C@H](O)CC[C@H]21`, the Ki in assay [2] and in assay [3] was greater than 1000 nM in each case.
With `CC1(C)Oc2cc(C(=O)c3cc4ccccc4o3)cc(O)c2[C@@H]2C[C@H](O)CC[C@H]21`, the inhibition constant (Ki) in assay [1] is 209 nM; in assay [2], 163 nM; in assay [3] it was 1360 nM.
For `CC1(C)Oc2cc(C(=O)c3ccccn3)cc(O)c2[C@@H]2C[C@H](O)CC[C@H]21`, in that order: greater than 1000 nM, greater than 1000 nM and greater than 1000 nM.
In the case of `CC1(C)Oc2cc(C(=O)c3cccc(F)c3)cc(O)c2[C@@H]2C[C@H](O)CC[C@H]21`, the inhibitory constant (Ki) in assay [2] stood at 370 nM; in assay [3], 460 nM.
Consider `CC1(C)Oc2cc(C(=O)c3cccnc3)cc(O)c2[C@@H]2C[C@H](O)CC[C@H]21`, for which the Ki in assay [1], in assay [2] and in assay [3] was greater than 1000 nM in each case.
For the compound `CC1(C)Oc2cc(C(=O)c3ccccc3)cc(O)c2[C@@H]2C[C@H](O)CC[C@H]21`, the Ki in assay [1] is 587 nM; in assay [2], 247 nM; in assay [3], 968 nM.
In the case of `CC1(C)Oc2cc(C(=O)c3csc4ccccc34)cc(O)c2[C@@H]2C[C@H](O)CC[C@H]21`, the Ki amounted to 125 nM in assay [1], 34.2 nM in assay [2] and 1250 nM in assay [3]. Also, the Ratio Ki in assay [4] was found to be 37. The same compound gave a Bmax in assay [5] of 67%.
For the compound `CC1(C)Oc2cc(C(=O)c3ccoc3)cc(O)c2[C@@H]2C[C@H](O)CC[C@H]21`, the Ki in assay [2] and in assay [3] was greater than 1000 nM in each case.
